Test results: ChEMBL document CHEMBL4513216, “Probing the Open Global Health Chemical Diversity Library for Multistage-Active Starting Points for Next-Generation Antimalarials” (ACS Infect Dis, 2020)

Assay: Toxicity liver stage against HepG2, at 10uM
Assay type: cell-based
Design: test concentration 10 uM, cell line HepG2-A16-CD81EGFP
Conditions: human, HepG2-A16-CD81EGFP cells; read-out: INHIBITION
Method in brief: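 Uninfected HepG2-A16-CD81EGFP cells, 3 × 10^3 per well, 1536-well, plated on prespotted compound at 10 μM final, parasite-free screening media added to match infected plates; puromycin 10 μM positive, DMSO 0.5% negative; run in parallel with 48 h PbLuc assay at 37 °C, 5% CO2; viability by CellTiter-Glo luminescence, normalized to controls.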

CCn1cc(CN(C)S(=O)(=O)c2ccccc2)cn1
cytotoxicity at 10 µM: 11.9%

O=C(CC1CC1)N1CCC2(CC(=O)N(c3cccc(F)c3)C2)C1 (configuration not stated)
cytotoxicity at 10 µM: -148%

Cc1noc(C)c1S(=O)(=O)N1CCC(Oc2cccnn2)CC1
cytotoxicity at 10 µM: 0.0701%

O=C(NCC1(O)CCOc2ccccc21)Nc1ccc2c(c1)OCO2 (configuration not stated)
cytotoxicity at 10 µM: -5.12%

Cc1nc(C2CCCN(C(=O)C3=NN(C(C)C)C(=O)CC3)C2)no1 (configuration not stated)
cytotoxicity at 10 µM: -3.32%

COC(=O)[C@H]1CN(S(C)(=O)=O)CCN1S(C)(=O)=O
cytotoxicity at 10 µM: -1.37%

CN(CCOc1cccc(S(C)(=O)=O)c1)CC(F)F
cytotoxicity at 10 µM: 13%

CS(=O)(=O)NCCNC(=O)NC1(c2ccc(Cl)cc2)CCC1
cytotoxicity at 10 µM: -2.48%

Cc1noc(C)c1S(=O)(=O)N1CCC(n2cccn2)CC1
cytotoxicity at 10 µM: 2.63%

OCCNc1nc(NCCc2ccccc2)nc2nccnc12
cytotoxicity at 10 µM: 5.91%

Cc1cc(C(=O)N2C[C@@H]3COC[C@]3(c3nnc(C)o3)C2)on1
cytotoxicity at 10 µM: -0.505%

Cc1ccc([C@]2(O)CC[C@H]3CN(Cc4cccc(F)c4F)C[C@H]32)nc1
cytotoxicity at 10 µM: -8.38%

Cc1cc(O)c(OCC(=O)/N=c2\[nH]cc(C)s2)cn1
cytotoxicity at 10 µM: -12.4%

Cn1cnc2c1C(COCC1CCOCC1)CN(Cc1ccccn1)C2 (configuration not stated)
cytotoxicity at 10 µM: -78.2%

NC(=O)c1cnn2c1NCC(CNCCc1cccs1)C2 (configuration not stated)
cytotoxicity at 10 µM: -9.63%

CCOc1cc(F)ccc1NC(=O)NCC(c1cnn(C)c1)N(C)C (configuration not stated)
cytotoxicity at 10 µM: 5.09%

CC(c1ccccn1)N(C)Cc1ccc(CCC(C)(C)O)cc1 (configuration not stated)
cytotoxicity at 10 µM: 1.82%

OCC1(CC2CCCCO2)CCN(c2cnc3ccccc3n2)CC1 (configuration not stated)
cytotoxicity at 10 µM: 21.1%

O=C(O)c1cc(S(=O)(=O)N2CCOc3ccccc32)ccc1F
cytotoxicity at 10 µM: -2.94%

Cn1cc(CCCN2CCCC(c3cc(C(F)(F)F)[nH]n3)C2)cn1 (configuration not stated)
cytotoxicity at 10 µM: -2.59%

O=C(NCc1nnc2n1CCCC2)N(Cc1ccccc1F)C1CC1
cytotoxicity at 10 µM: -9.29%

CN(C)C(=O)c1nc(-c2ccc(S(C)(=O)=O)cc2)c2cnccn12
cytotoxicity at 10 µM: 7.27%

CCSCCC(C)N(C)C(=O)c1cc(C)no1 (configuration not stated)
cytotoxicity at 10 µM: -9.99%

O=C(O)c1cc(NS(=O)(=O)c2ccccc2F)ccc1N1CCSCC1
cytotoxicity at 10 µM: -5.27%

Cc1n[nH]c(C2CN(C(=O)c3ccnc(C4CC4)n3)CCO2)n1 (configuration not stated)
cytotoxicity at 10 µM: 1.85%

COc1cc(C(=O)O)cc(I)c1OCC(=O)NCCc1ccccc1
cytotoxicity at 10 µM: -11.9%

O=C(NCC1CCCO1)c1cc(Sc2ncccn2)ccn1 (configuration not stated)
cytotoxicity at 10 µM: -17.2%

Cc1occc1C(=O)N1CCCC(c2nncn2C)C1 (configuration not stated)
cytotoxicity at 10 µM: -16%

CN(Cc1cnc(N)nc1)C(=O)C1CCN(C(=O)C2CCCC2)CC1
cytotoxicity at 10 µM: -1.42%

CC(C)CCn1cc(C(C(=O)O)N2CCC(N3CCSCC3)CC2)cn1 (configuration not stated)
cytotoxicity at 10 µM: -1.09%

Cc1ccc(CNC(=O)c2ccc(F)cc2)o1
cytotoxicity at 10 µM: -3.35%

COc1ccc(CNC(=O)NC2CCN(c3ccccc3)C2=O)cc1 (configuration not stated)
cytotoxicity at 10 µM: -2.98%

Cn1cc(C2CCCN2C(=O)COC2CCCCC2)cn1 (configuration not stated)
cytotoxicity at 10 µM: -8.79%

Cc1nsc(N2CCCN(C(=O)c3ccc4[nH]ccc4c3)CC2)n1
cytotoxicity at 10 µM: 0.997%

O=C(CCc1nc2ccccc2[nH]1)NC1CCOC2(CCOCC2)C1 (configuration not stated)
cytotoxicity at 10 µM: 9.64%

COCCC(=O)N1CCC2(CCCN2Cc2cccc(Cl)c2)C1 (configuration not stated)
cytotoxicity at 10 µM: 10.6%

CNC(=O)c1ccc(NC(=O)NC(C)c2cc(C)oc2C)cc1 (configuration not stated)
cytotoxicity at 10 µM: -12.8%

O=C(CN1C(=O)CCC1=O)N1CCC(CSCc2ccco2)CC1
cytotoxicity at 10 µM: -8%

c1ccc(NCc2cnc3n2CCN(C2CCOC2)CC3)nc1 (configuration not stated)
cytotoxicity at 10 µM: -70.5%

O=C(NC1CCC1)C1CCC2(CN(C(=O)c3ccno3)C2)O1 (configuration not stated)
cytotoxicity at 10 µM: -134%

Cc1nc(CN2CCN(C(=O)CCc3cccnc3)CC2)no1
cytotoxicity at 10 µM: -8.64%

CC(NC(=O)NCCCn1cncn1)c1ccc(F)cc1 (configuration not stated)
cytotoxicity at 10 µM: -9.92%

N#Cc1c(Cl)nsc1NCC1(c2ccccc2)CCC1
cytotoxicity at 10 µM: 26.7%

O=C([C@H]1C[C@H]2OCC[C@H]2N(C(=O)c2ccncc2)C1)N1CCCC1
cytotoxicity at 10 µM: 4.76%

CCn1nc(C)c2ncnc(NCCn3cccn3)c21
cytotoxicity at 10 µM: 7.73%

CCC1CCCCN1C(=O)Cn1nc(-c2ccc(C)o2)cc(N)c1=O (configuration not stated)
cytotoxicity at 10 µM: 3.27%

CNC(=O)CN1CCOCC12CCN(Cc1ccncc1)CC2
cytotoxicity at 10 µM: 3.07%

CCOCCN1CCN(CC(=O)NC2(C#N)CCCC2)CC1C (configuration not stated)
cytotoxicity at 10 µM: 5.33%

COc1ccccc1C(=O)NC[C@H]1COCc2nc3c(C)cccc3n21
cytotoxicity at 10 µM: 0.331%

CN1CCN(CC2CCN(C(=O)CCC3CCCCC3)CC2)CC1
cytotoxicity at 10 µM: -3.68%

Cc1csc(N2CCCN(C(=O)CCN3CCCC3=O)CC2)n1
cytotoxicity at 10 µM: 24.3%

COc1cccc(CC(=O)N2CC[C@@H]3NC(=O)CC[C@@H]32)c1
cytotoxicity at 10 µM: -4.04%

CCn1ccnc1CN1CCCN(C(=O)c2cc[nH]n2)CC1
cytotoxicity at 10 µM: -8.04%

COCCN1CCC2(COCc3cnc(-c4ccccc4)nc32)C1 (configuration not stated)
cytotoxicity at 10 µM: -111%

NC1CCc2nc(-c3ccncc3)nc(Nc3cccc(F)c3)c2C1 (configuration not stated)
cytotoxicity at 10 µM: 26.4%

COCCN1C[C@@H]2[C@@H](OC)CCN(S(=O)(=O)c3cccnc3)[C@@H]2C1
cytotoxicity at 10 µM: -71.7%

Cc1nc(COc2ccc(N(C)S(C)(=O)=O)cc2)sc1C
cytotoxicity at 10 µM: -2.75%

Cc1cc(C)cc(CN2CCC3(CC2)CC(Nc2ncccn2)CO3)c1 (configuration not stated)
cytotoxicity at 10 µM: 5.39%

O=C(Cc1cnn(-c2ccccc2)n1)NC(C1CC1)C1CC1
cytotoxicity at 10 µM: -9.66%

Cc1nccn1[C@@H]1CC[C@@H](N(C)S(=O)(=O)c2ccc(F)cc2)[C@H]1O
cytotoxicity at 10 µM: -0.535%

CCN(CC)CCn1c(NC(=O)c2scnc2C)nc2ccccc21
cytotoxicity at 10 µM: -27.5%

CCc1cccc(CC(=O)NC2CCN(C(=O)NC(C)(C)C)CC2)c1
cytotoxicity at 10 µM: -4.73%

O=C(CNC(Cn1cccn1)c1ccccc1)Nc1cnccn1 (configuration not stated)
cytotoxicity at 10 µM: 7.34%

CCN(CC)S(=O)(=O)CC(=O)N1CCc2ccc(F)cc21
cytotoxicity at 10 µM: -4.73%

CCOC(=O)[C@H]1CNC[C@H]1C(=O)OCC
cytotoxicity at 10 µM: 9.24%

CCc1c(C)n(CCOC)c2nc3ccccc3n2c1=O
cytotoxicity at 10 µM: -0.277%

O=C1CN(c2ccc(CNC(=O)NCC3CCOC3)cc2)CCN1 (configuration not stated)
cytotoxicity at 10 µM: -1.96%

COc1ccccc1-c1cccc(C2CCCN(C3CCOCC3)C2)n1 (configuration not stated)
cytotoxicity at 10 µM: 5.7%

CC(=O)NCCCC(=O)N1CCc2[nH]c(-c3ccccc3)nc2C1
cytotoxicity at 10 µM: -3.73%

CC1(C(=O)NCc2cccnc2Oc2ccc(F)c(F)c2)CCCNC1 (configuration not stated)
cytotoxicity at 10 µM: -0.37%

CCn1ncnc1CN1CCc2[nH]cnc2C1CCc1ccccc1 (configuration not stated)
cytotoxicity at 10 µM: 0.0189%

COc1ccc(F)cc1C(=O)Nc1nnc(C)s1
cytotoxicity at 10 µM: 11.1%

COCC(=O)N1CCN(C(=O)c2cccs2)C[C@H]1C(=O)OC
cytotoxicity at 10 µM: -0.655%

Nc1ccnc(CNc2cc(F)ccc2OCC2CCCO2)n1 (configuration not stated)
cytotoxicity at 10 µM: 17.4%

CCCc1n[nH]c(C2CN(CCS(=O)(=O)CC)CCO2)n1 (configuration not stated)
cytotoxicity at 10 µM: -5.83%

c1nc2n(c1CN1CCCCC1)CCN(C1CCOC1)CC2 (configuration not stated)
cytotoxicity at 10 µM: -152%

CC(Cn1ccnc1)NS(=O)(=O)c1ccc(C#N)c(Cl)c1 (configuration not stated)
cytotoxicity at 10 µM: -9.97%

Cn1ccnc1CNc1ccc(F)c(N2CCCS2(=O)=O)c1
cytotoxicity at 10 µM: -1.45%

COCC(=O)N1C[C@@H](C)[C@](O)(C(C)C)C1
cytotoxicity at 10 µM: 1.69%

Cn1cc(C(=O)N2CCCCC2CCc2ccc(O)cc2)cn1 (configuration not stated)
cytotoxicity at 10 µM: -2.3%

COc1nc2c(cc1C(=O)NC(C)Cc1cc(C)n[nH]1)CCC2 (configuration not stated)
cytotoxicity at 10 µM: -137%

O=S(=O)(c1ccccc1)N1CCC2(CCCN2Cc2ccc(Cl)cc2)C1 (configuration not stated)
cytotoxicity at 10 µM: -66.3%
